Results: ChEMBL document CHEMBL3585281, “Antibacterial Labdane Diterpenoids from Vitex vestita” (2015)
Converted amounts (≈) assume the structure as drawn.

Columns and labels:
Format in all cases: functional
Enterococcus hirae = test: Antibacterial activity against Enterococcus hirae CIP 5855 after 18 hrs by agar dilution method; settings: CIP 5855, 18 h
Outline: (§1)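 Agar-dilution MIC against Gram-positive strains. Compounds in DMSO, geometric dilutions giving final 100−0.75 mg/L in Mueller Hinton agar. Strains grown 18 h at 37 °C in trypticase soy broth, diluted in sterile water, spotted by Steers inoculator (about 1000 UFC/spot). Plates incubated 18 h at 37 °C; DMSO blank; ofloxacin positive control. MIC = lowest concentration with no visible growth.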

Corynebacterium striatum = test: Antibacterial activity against Corynebacterium striatum N840 after 18 hrs by agar dilution method; settings: N840, 18 h; outline: as §1
Bacillus cereus [1] = test: Antibacterial activity against Bacillus cereus N349 after 18 hrs by agar dilution method; settings: N349, 18 h; outline: as §1
Staphylococcus aureus [2] = test: Antibacterial activity against Staphylococcus aureus CRBIP 2121 after 18 hrs by agar dilution method; settings: CRBIP 2121, 18 h; outline: as §1
Enterococcus faecalis [3] = test: Antibacterial activity against Enterococcus faecalis N491 after 18 hrs by agar dilution method; settings: N491, 18 h; outline: as §1
Staphylococcus aureus [4] = test: Antibacterial activity against Staphylococcus aureus CIP 5710 after 18 hrs by agar dilution method; settings: CIP 5710, 18 h; outline: as §1
[5] = test system: Staphylococcus epidermidis; test: Antibacterial activity against Staphylococcus epidermidis CIP 53124 after 18 hrs by agar dilution method; settings: CIP 53124, 18 h; outline: as §1
Staphylococcus aureus [6] = test: Antibacterial activity against Staphylococcus aureus CIP 483 after 18 hrs by agar dilution method; settings: CIP 483, 18 h; outline: as §1
Enterococcus faecalis [7] = test: Antibacterial activity against Enterococcus faecalis N518 after 18 hrs by agar dilution method; settings: N518, 18 h; outline: as §1
Enterococcus faecalis [8] = test: Antibacterial activity against Enterococcus faecalis CIP 104676 after 18 hrs by agar dilution method; settings: CIP 104676, 18 h; outline: as §1
Listeria monocytogenes [9] = test: Antibacterial activity against Listeria monocytogenes N851 after 18 hrs by agar dilution method; settings: N851, 18 h; outline: as §1
[10] = test system: Staphylococcus intermedius; test: Antibacterial activity against Staphylococcus intermedius N987 after 18 hrs by agar dilution method; settings: N987, 18 h; outline: as §1
Mammaliicoccus sciuri = test: Antibacterial activity against Staphylococcus sciuri N993 after 18 hrs by agar dilution method; settings: N993, 18 h; outline: as §1
Enterococcus faecium [11] = test: Antibacterial activity against Enterococcus faecium N490 after 18 hrs by agar dilution method; settings: N490, 18 h; outline: as §1
Enterococcus faecium [12] = test: Antibacterial activity against Enterococcus faecium N733 after 18 hrs by agar dilution method; settings: N733, 18 h; outline: as §1
Enterococcus faecalis [13] = test: Antibacterial activity against Enterococcus faecalis CIP 103214 after 18 hrs by agar dilution method; settings: CIP 103214, 18 h; outline: as §1
Enterococcus faecium [14] = test: Antibacterial activity against Enterococcus faecium CIP 107387 after 18 hrs by agar dilution method; settings: CIP 107387, 18 h; outline: as §1
Bacillus cereus [15] = test: Antibacterial activity against Bacillus cereus CIP 6624 after 18 hrs by agar dilution method; settings: CIP 6624, 18 h; outline: as §1
Enterococcus durans = test: Antibacterial activity against Enterococcus durans CIP 104999 after 18 hrs by agar dilution method; settings: CIP 104999, 18 h; outline: as §1
[16] = test system: Enterococcus casseliflavus; test: Antibacterial activity against Enterococcus casseliflavus CIP 103018 after 18 hrs by agar dilution method; settings: CIP 103018, 18 h; outline: as §1
Enterococcus faecalis [17] = test: Antibacterial activity against Enterococcus faecalis N520 after 18 hrs by agar dilution method; settings: N520, 18 h; outline: as §1
Enterococcus gallinarum [18] = test: Antibacterial activity against Enterococcus gallinarum N489 after 18 hrs by agar dilution method; settings: N489, 18 h; outline: as §1
Bacillus spizizenii = test: Antibacterial activity against Bacillus subtilis ATCC 6633 after 18 hrs by agar dilution method; settings: ATCC 6633, 18 h; outline: as §1
Listeria monocytogenes [19] = test: Antibacterial activity against Listeria monocytogenes N783 after 18 hrs by agar dilution method; settings: N783, 18 h; outline: as §1
Listeria monocytogenes [20] = test: Antibacterial activity against Listeria monocytogenes CIP 103575 after 18 hrs by agar dilution method; settings: CIP 103575, 18 h; outline: as §1
Bacillus cereus [21] = test: Antibacterial activity against Bacillus cereus N190 after 18 hrs by agar dilution method; settings: N190, 18 h; outline: as §1
Staphylococcus aureus [22] = test: Antibacterial activity against Staphylococcus aureus CIP 7625 after 18 hrs by agar dilution method; settings: CIP 7625, 18 h; outline: as §1
Staphylococcus aureus [23] = test: Antibacterial activity against Staphylococcus aureus CIP 53154 after 18 hrs by agar dilution method; settings: CIP 53154, 18 h; outline: as §1
Enterococcus faecium [24] = test: Antibacterial activity against Enterococcus faecium N507 after 18 hrs by agar dilution method; settings: N507, 18 h; outline: as §1
Listeria innocua = test: Antibacterial activity against Listeria innocua E044 after 18 hrs by agar dilution method; settings: E044, 18 h; outline: as §1
Streptococcus agalactiae = test: Antibacterial activity against Streptococcus agalactiae CIP 103227 after 18 hrs by agar dilution method; settings: ATCC 13813, 18 h; outline: as §1
[25] = test system: Staphylococcus haemolyticus; test: Antibacterial activity against Staphylococcus haemolyticus CIP 8156 after 18 hrs by agar dilution method; settings: CIP 8156, 18 h; outline: as §1
Staphylococcus aureus [26] = test: Antibacterial activity against Staphylococcus aureus ATCC 9144 oxford after 18 hrs by agar dilution method; outline: as §1
Enterococcus gallinarum [27] = test: Antibacterial activity against Enterococcus gallinarum CIP 105985 after 18 hrs by agar dilution method; settings: CIP 105985, 18 h; outline: as §1
Enterococcus avium = test: Antibacterial activity against Enterococcus avium CIP 104053 after 18 hrs by agar dilution method; settings: CIP 104053, 18 h; outline: as §1
[28] = test system: Staphylococcus saprophyticus; test: Antibacterial activity against Staphylococcus saprophyticus CIP 76125 after 18 hrs by agar dilution method; settings: CIP 76125, 18 h; outline: as §1
Enterococcus faecium [29] = test: Antibacterial activity against Enterococcus faecium N823 after 18 hrs by agar dilution method; settings: N823, 18 h; outline: as §1
Staphylococcus aureus [30] = test: Antibacterial activity against Staphylococcus aureus ATCC 25923 after 18 hrs by agar dilution method; settings: ATCC 25923, 18 h; outline: as §1
Staphylococcus aureus [31] = test: Antibacterial activity against Staphylococcus aureus CIP 53156 after 18 hrs by agar dilution method; settings: CIP 53156, 18 h; outline: as §1
Listeria monocytogenes [32] = test: Antibacterial activity against Listeria monocytogenes N836 after 18 hrs by agar dilution method; settings: N836, 18 h; outline: as §1
[33] = test system: Enterococcus casseliflavus; test: Antibacterial activity against Enterococcus casseliflavus N487 after 18 hrs by agar dilution method; settings: N487, 18 h; outline: as §1
Enterococcus faecium [34] = test: Antibacterial activity against Enterococcus faecium CIP 103014 after 18 hrs by agar dilution method; settings: CIP 103014, 18 h; outline: as §1
[35] = test system: Staphylococcus saprophyticus; test: Antibacterial activity against Staphylococcus saprophyticus E260 after 18 hrs by agar dilution method; settings: E260, 18 h; outline: as §1
Enterococcus gallinarum [36] = test: Antibacterial activity against Enterococcus gallinarum N492 after 18 hrs by agar dilution method; settings: N492, 18 h; outline: as §1
Bacillus cereus [37] = test: Antibacterial activity against Bacillus cereus N258 after 18 hrs by agar dilution method; settings: N258, 18 h; outline: as §1
[38] = test system: Staphylococcus lugdunensis; test: Antibacterial activity against Staphylococcus lugdunensis ATCC 43809 after 18 hrs by agar dilution method; settings: ATCC 43809, 18 h; outline: as §1

MIC (Enterococcus hirae): 3 µM (≈ 1.08 µg/mL)
MIC (Corynebacterium striatum): > 354 µM
MIC (Bacillus cereus [1]): 1.4 µM (≈ 0.506 µg/mL)
MIC (Staphylococcus aureus [2]): 177 µM (≈ 64 µg/mL)
MIC (Enterococcus faecalis [3]): 6 µM (≈ 2.17 µg/mL)
MIC (Staphylococcus aureus [4]): 0.7 µM (≈ 0.253 µg/mL)
MIC [5]: 1.4 µM (≈ 0.506 µg/mL)
MIC (Staphylococcus aureus [6]): 0.7 µM (≈ 0.253 µg/mL)
MIC (Enterococcus faecalis [7]): 11 µM (≈ 3.98 µg/mL)
MIC (Enterococcus faecalis [8]): 3 µM (≈ 1.08 µg/mL)
MIC (Listeria monocytogenes [9]): 6 µM (≈ 2.17 µg/mL)
MIC [10]: 89 µM (≈ 32.2 µg/mL)
MIC (Mammaliicoccus sciuri): 3 µM (≈ 1.08 µg/mL)
MIC (Enterococcus faecium [11]): 6 µM (≈ 2.17 µg/mL)
MIC (Enterococcus faecium [12]): > 354 µM
MIC (Enterococcus faecalis [13]): 3 µM (≈ 1.08 µg/mL)
MIC (Enterococcus faecium [14]): 177 µM (≈ 64 µg/mL)
MIC (Bacillus cereus [15]): 0.7 µM (≈ 0.253 µg/mL)
MIC (Enterococcus durans): 1.4 µM (≈ 0.506 µg/mL)
MIC [16]: 11 µM (≈ 3.98 µg/mL)
MIC (Enterococcus faecalis [17]): 354 µM (≈ 128 µg/mL)
MIC (Enterococcus gallinarum [18]): 6 µM (≈ 2.17 µg/mL)
MIC (Bacillus spizizenii): ≤ 0.2 µM
MIC (Listeria monocytogenes [19]): 6 µM (≈ 2.17 µg/mL)
MIC (Listeria monocytogenes [20]): 6 µM (≈ 2.17 µg/mL)
MIC (Bacillus cereus [21]): 0.7 µM (≈ 0.253 µg/mL)
MIC (Staphylococcus aureus [22]): 1.4 µM (≈ 0.506 µg/mL)
MIC (Staphylococcus aureus [23]): 0.7 µM (≈ 0.253 µg/mL)
MIC (Enterococcus faecium [24]): 354 µM (≈ 128 µg/mL)
MIC (Listeria innocua): 11 µM (≈ 3.98 µg/mL)
MIC (Streptococcus agalactiae): 1.4 µM (≈ 0.506 µg/mL)
MIC (Staphylococcus aureus [26]): 0.7 µM (≈ 0.253 µg/mL)
MIC (Enterococcus gallinarum [27]): 11 µM (≈ 3.98 µg/mL)
MIC (Enterococcus avium): 6 µM (≈ 2.17 µg/mL)
MIC [28]: 3 µM (≈ 1.08 µg/mL)
MIC (Enterococcus faecium [29]): 354 µM (≈ 128 µg/mL)
MIC (Staphylococcus aureus [30]): 1.4 µM (≈ 0.506 µg/mL)
MIC (Staphylococcus aureus [31]): 0.7 µM (≈ 0.253 µg/mL)
MIC (Listeria monocytogenes [32]): 6 µM (≈ 2.17 µg/mL)
MIC [33]: 11 µM (≈ 3.98 µg/mL)
MIC (Enterococcus faecium [34]): 22 µM (≈ 7.95 µg/mL)
MIC [35]: 3 µM (≈ 1.08 µg/mL)
MIC (Enterococcus gallinarum [36]): 11 µM (≈ 3.98 µg/mL)
MIC (Bacillus cereus [37]): 0.7 µM (≈ 0.253 µg/mL)
MIC [38]: 3 µM (≈ 1.08 µg/mL)
SMILES: CC1COc2c(N3CCN(C)CC3)c(F)cc3c(=O)c(C(=O)O)cn1c23 (stereo unspecified) [OFLOXACIN]
MIC [25]: 0.7 µM (≈ 0.253 µg/mL)
